NPY-Y1 PAM-ag: potentiates or activates human NPY-Y1 receptor. 0.37% of 220,000 active. NPY-Y1 expressing cells, potentiator/agonist activation. activation, % at 3.6 µM. P25929; in the data active = activation above about 33%, passing the limit was not always enough;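 also: cells stimulated with NPY at EC10 then isoproterenol at EC100; 0% = low agonist plus stimulus and 100% = saturating agonist plus stimulus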
Target sequence (P25929 whole entry, looked up): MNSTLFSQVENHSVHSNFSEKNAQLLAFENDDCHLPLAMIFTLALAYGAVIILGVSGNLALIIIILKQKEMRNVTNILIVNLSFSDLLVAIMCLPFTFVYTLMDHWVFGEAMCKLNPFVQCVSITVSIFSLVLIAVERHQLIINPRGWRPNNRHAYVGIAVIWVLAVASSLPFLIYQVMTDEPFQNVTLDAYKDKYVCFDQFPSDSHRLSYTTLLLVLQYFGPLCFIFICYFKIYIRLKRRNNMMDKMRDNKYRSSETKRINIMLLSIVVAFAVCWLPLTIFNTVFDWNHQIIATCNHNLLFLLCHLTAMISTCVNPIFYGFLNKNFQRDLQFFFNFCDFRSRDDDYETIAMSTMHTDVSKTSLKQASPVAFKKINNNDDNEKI
NPY-Y2 antag: blocks the human neuropeptide Y Y2 receptor; inhibition, % at 2.7 µM; P49146; NPY-Y2 expressing cells, antagonist mode; 0.99% of 140,000 active; in the data active = inhibition above about 17%;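 also: 0% = vehicle with agonist challenge and 100% = reference antagonist with challenge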
NPY Y1 blocker: antagonists of human neuropeptide Y receptor Y1 | P25929 | HEK293-CNG Y1 cells, membrane potential fluorescence; NPY at EC95, then isoproterenol | inhibition, % at 3.6 µM | 1% of 200,000 active;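 active = inhibition above the campaign mean inhibition of all tested compounds plus 3 SD, cut at about 20% in these data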;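 also: 0% = DMSO wells given NPY plus isoproterenol and 100% = isoproterenol alone without NPY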
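Material: Y1- and CNG-channel-expressing HEK293 cells / Probe or stimulus: NPY 25 nM then isoproterenol 1 µM plus Ro 20-1724 25 µM / Doses: 3.6 µM single dose, DMSO 0.4% / Schedule: compound incubation 1 h at room temperature, readout 45 min post-stimulation / Signal: membrane potential fluorescence / Benchmarks: isoproterenol-only wells as full block versus NPY-plus-isoproterenol wells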
NPY2 pot ag: potentiates or activates human NPY-Y2 receptor. P49146. cells expressing NPY-Y2, potentiator/agonist read-out. activation, % at 3.6 µM. 0.45% of 220,000 active; in the data active = activation above about 27%;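 also: cells stimulated with NPY near EC25 plus isoproterenol at EC100; 0% = vehicle plus submaximal agonist and 100% = vehicle plus saturating agonist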
NPY-Y2 pot conf: human NPY-Y2 potentiation or agonism, confirmation; shares compounds with NPY2 pot ag; 20% of 450 active; activation, % at 3.6 µM; cell-based NPY-Y2 potentiator/agonist assay; in the data active = activation above about 33%
NPY-Y1 counter: NPY-Y1 potentiation or agonism as NPY-Y2 counter-screen; 20% of 450 active; activation, % at 3.6 µM; Y1 HEK293-CNG cells, membrane potential fluorescence; AID 1651; shares compounds with NPY2 pot ag; in the data active = activation above about 45%;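 also: cells stimulated with submaximal NPY then isoproterenol with phosphodiesterase inhibitor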
NPY-Y1 ag 2: activates human NPY-Y1, counter-screen for NPY-Y2 potentiators | shares compounds with NPY2 pot ag | HEK293 Y1-CNGC, membrane potential fluorescence, agonism | activation, % at 3.6 µM | 37% of 450 active;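 active = activation above the mean of DMSO-only control wells plus 3 SD, cut at about 18% in these data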;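 also: cells stimulated with 1 µM isoproterenol plus the PDE inhibitor Ro 20-1724; 0% = isoproterenol with DMSO and no NPY and 100% = 40 nM NPY; Y1 agonists lower the membrane potential dye signal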
CNGC inh: blocks CNG channel activity, counter-screen for NPY-Y2 potentiators | shares compounds with NPY2 pot ag | HEK293-CNG parental, isoproterenol cAMP, membrane potential fluorescence | inhibition, % at 3.6 µM | 32% of 450 active | AID 1703;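 active = inhibition above the control-well mean plus 3 SD of those wells, cut at about 22% in these data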;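 also: 0% = DMSO with isoproterenol and 100% = DMSO without isoproterenol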
NPY-Y2 ag 2: activates human NPY-Y2 receptor in potentiator counter-screen. HEK293 Y2/CNGC cells, membrane potential fluorescence, agonist mode. AID 1710. shares compounds with NPY2 pot ag. activation, % at 3.6 µM. 56% of 450 active;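 active = activation above the mean of solvent-only control wells plus 3 SD, cut at about 10% in these data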;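 also: cells stimulated by isoproterenol with no NPY added so direct agonism is tested; 0% = DMSO with isoproterenol alone and 100% = NPY at EC100 plus isoproterenol; agonism lowers probe fluorescence through less cAMP and CNG channel opening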
* = called active by the depositor; · = no result given. In the library only some 1.9% were active in any assay of this set; here they are far more common.

SMILES	NPY-Y1 PAM-ag	NPY-Y2 antag	NPY Y1 blocker	NPY2 pot ag	NPY-Y2 pot conf	NPY-Y1 counter	NPY-Y1 ag 2	CNGC inh	NPY-Y2 ag 2
Cc1ccc2[nH]c(=O)c(CNC(C)C)cc2c1	29.0	0.1	-1.1	99.2*	0.6	3.9	-6.3	2.2	7.7
CCOC(=O)C1CCCN(C(=O)c2csc(-c3ccc4c(c3)CCO4)n2)C1 (centres undefined)	-11.9	·	·	-5.6	·	·	·	·	·
COc1ccc2c(Cl)c(C(=O)NN3CCN(C)CC3)sc2c1	-5.1	·	5.4	-13.7	·	·	·	·	·
Cc1cccc(CSC(Nc2ccc(F)cc2)=C(C#N)C#N)c1	5.5	6.3	0.2	40.1*	-11.4	-54.5	-30.1	-19.1	0.4
COCCOC(=O)c1c(C)oc2ccc(O)c(CN3CCC(C)CC3)c12	-15.3	12.9	14.6	-7.9	·	·	·	·	·
O=C(CNCC1CCCO1)Nc1ccccc1-n1cccc1 (centres undefined)	14.0	1.3	0.1	-1.1	·	·	·	·	·
O=C(/C=C/c1cccc(C(F)(F)F)c1)Nc1cccc(C(F)(F)F)c1	32.6	-1.7	-12.4	36.1*	18.9	23.4	24.7*	32.7*	15.6*
Cc1csc2ncnc(N3CCN(C(=O)Nc4ccc(OC(F)(F)F)cc4)CC3)c12	8.0	·	·	19.2	·	·	·	·	·
CCOC(=O)c1c(C2CC2)csc1NC(=O)COC(=O)CCS(=O)(=O)c1ccc(C)cc1	3.9	4.2	-0.5	10.4	·	·	·	·	·
CS(=O)(=O)N1CCc2cc(-c3csc(NC(=O)Cc4cccs4)n3)ccc21	-7.1	4.0	-9.7	36.1*	-8.9	-27.1	-29.4	-11.6	-13.7
CS/C(N)=N/S(=O)(=O)c1ccc(NC(C)=O)cc1	4.5	·	·	-3.9	·	·	·	·	·
O=S(=O)(c1cccc(NC(=S)N2CCN(c3cccc(Cl)c3)CC2)c1)C(F)F	7.5	-2.5	-4.5	30.5*	10.4	-1.4	6.6	12.8	16.7*
COc1ccc(C(=O)N2CCC(O)(c3ccc(Cl)cc3)CC2)cc1OC	21.9	·	·	95.2*	-2.1	-9.9	-6.8	3.2	0.3
CN(C)C=Nc1ccccc1C1C=NNC1=O (centres undefined)	12.5	·	·	10.8	·	·	·	·	·
CN(CCO)c1nc(N)c2c(N)nc3c(c2c1C#N)CC(=O)N3Cc1cccs1	27.9	·	-1.4	40.2*	-1.1	-3.9	-14.2	-10.2	-10.2
COc1ccc(CCN2C(=NC(=O)CC(C)C)SC3CS(=O)(=O)CC32)cc1OC (centres undefined)	10.2	·	·	-4.2	·	·	·	·	·
CCOC(=O)C1CCN(C(=O)c2ccccc2NS(=O)(=O)c2ccc(F)c(F)c2)CC1	-12.8	2.7	-0.9	4.5	·	·	·	·	·
O=C(c1ccc(S(=O)(=O)N2CCCC2)cc1)N1CCC(CN2C(=O)c3cccc4cccc(c34)C2=O)CC1	18.0	·	·	-35.5	·	·	·	·	·
Cc1cccc2sc(NC(=O)C3CCN(S(=O)(=O)c4cc([N+](=O)[O-])ccc4Cl)CC3)nc12	27.6	-0.7	-5.3	40.4*	29.0	22.0	23.7*	18.4	41.4*
COc1ccc(OCc2n(CC(=O)OC3CC(C)CCC3C(C)C)c3ccccc3[n+]2C)cc1 (centres undefined)	-104.8	·	·	-51.6	·	·	·	·	·
C/C(Cc1ccccc1)=N\NC(=O)CNC(=O)c1ccccc1Br	-7.2	2.2	-3.0	4.7	·	·	·	·	·
O=C1COc2ccc(C(=O)COC(=O)c3cc(S(=O)(=O)NCc4ccccc4)ccc3O)cc2N1	11.8	·	·	97.9*	-7.7	-9.1	-16.4	2.1	4.9
O=C(c1ccccc1)c1c[nH]c(C(=O)NNc2ccccc2)c1	0.2	·	-0.9	0.8	·	·	·	·	·
Cc1nn(Cc2ccc(Cl)cc2)c(C)c1NC(=O)CSc1n[nH]c(C)c1[N+](=O)[O-]	8.9	0.7	-3.5	28.6*	13.3	16.1	15.6	19.4	26.5*
CCOc1cc(C(=S)N2CCOCC2)ccc1OS(=O)(=O)c1ccc(NC(C)=O)cc1	7.8	10.1	5.5	32.8*	5.3	-15.7	-9.9	-2.1	-5.7
SMILES	NPY-Y1 PAM-ag	NPY-Y2 antag	NPY Y1 blocker	NPY2 pot ag	NPY-Y2 pot conf	NPY-Y1 counter	NPY-Y1 ag 2	CNGC inh	NPY-Y2 ag 2
Cc1ccc(Nc2nc(N/N=C/c3c[nH]c4ccccc34)nc(N3CCOCC3)n2)cc1	30.6	-2.5	-6.0	27.2*	40.8*	58.6*	32.9*	42.5*	44.4*
Cc1nc2ccccc2nc1OCc1ccccc1	-0.1	5.0	2.9	0.3	·	·	·	·	·
CC1=CC(=O)C(C(C)C)=C/C1=N/OS(=O)(=O)c1ccccc1	35.3	·	·	63.4*	26.3	9.0	2.3	10.8	22.0*
Cc1ccc(NC(=O)CCNS(=O)(=O)c2cc(Br)cnc2N)c(Cl)c1	-11.7	2.3	0.3	-14.4	·	·	·	·	·
COc1ccc(S(=O)(=O)Nc2ccc(S(=O)(=O)Nc3ccc(F)cc3)cc2)cc1C	30.4	-5.3	-7.1	33.8*	24.8	37.4	26.9*	22.5*	21.1*
CC(=O)c1c(C)[nH]c(C(=O)OCCCCN2C(=O)c3ccccc3C2=O)c1C	-30.6	3.0	3.8	39.4*	1.4	-11.1	11.5	-7.0	22.2*
Cc1cccc(OCC(O)Cn2c(=N)n(Cc3ccccc3)c3ccccc32)c1 (centres undefined)	-29.3	·	·	-43.0	·	·	·	·	·
CC(=O)c1ccc(NC(=O)C2CCCN(C(=O)c3ccc(Cl)cc3)C2)cc1 (centres undefined)	18.6	·	-8.5	28.2*	32.4	38.5	29.0*	30.1*	30.1*
O=C(CNC(=O)c1ccc(F)cc1)Nc1ccccc1C(F)(F)F	-5.4	·	·	-3.0	·	·	·	·	·
CCOc1ccc2nc(N3C(=O)/C(=C/c4ccc(Cl)cc4)NC3=S)sc2c1	9.9	0.6	8.1	0.0	·	·	·	·	·
Cc1ccc([N+](=O)[O-])cc1N(CC(=O)Nc1ccc(S(=O)(=O)Nc2cccc(C(F)(F)F)c2)cc1)S(C)(=O)=O	25.1	-7.4	-14.7	44.6*	43.3*	63.7*	57.8*	50.6*	53.2*
